# Tests used:
# Rattus norvegicus [1] = assay: (§1) Tested for % inhibition of PCP induced hyperactivity in rats at 30 mg/kg; assay type: functional
# How it was run: (§2)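 Rats housed singly and acclimatized 60 min in activity-monitoring apparatus inside a sound-proof box. Oral dosing 180 min before PCP 5 mg/kg i.p.; locomotor counts recorded every 10 min for 120 min, n=6 per group. Total counts expressed as percent inhibition relative to vehicle (100%); ED50 derived; ANOVA plus Dunnett's test.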
# Rattus norvegicus [2] = assay: (§3) Tested for % inhibition of PCP induced hyperactivity in rats at 10 mg/kg; assay type: functional; how it was run: as §2
# Rattus norvegicus [3] = assay: Tested for % inhibition of PCP induced hyperactivity in rats at 3 mg/kg; assay type: functional; how it was run: as §2
# Rattus norvegicus [4] = assay: (§4) Tested for mGluR agonist activity by measuring the PCP induced hyperactivity in rats at 30 mg/kg; assay type: functional; how it was run: as §2
# Rattus norvegicus [5] = assay: (§5) Tested for mGluR agonist activity by measuring the PCP induced hyperactivity in rats at 10 mg/kg; assay type: functional; how it was run: as §2
# Rattus norvegicus [6] = assay: Tested for % inhibition of PCP induced head-weavings in rats at 100 ug/kg; assay type: functional
# How it was run: (§6)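 Rats acclimatized individually at least 60 min. Compound given orally 60 min before PCP 7.5 mg/kg i.p. Head-weavings (slow side-to-side head movements) counted every 10 min for 30 min after PCP, n=6 per group. Percent inhibition versus vehicle total (100%); ED50 derived; ANOVA with Dunnett's test.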
# Rattus norvegicus [7] = assay: (§7) Effective dose to evaluate PCP induced hyper activity in rats after oral administration; assay type: functional; how it was run: as §2
# [8] = molecular target: T1, Metabotropic glutamate receptor 3 (Rattus norvegicus, UniProt P31422); assay: Tested for binding affinity against Metabotropic glutamate receptor 3 in CHO cells using [3H]-7 as radioligand; assay type: cell-based
# T1 sequence (P31422 whole entry): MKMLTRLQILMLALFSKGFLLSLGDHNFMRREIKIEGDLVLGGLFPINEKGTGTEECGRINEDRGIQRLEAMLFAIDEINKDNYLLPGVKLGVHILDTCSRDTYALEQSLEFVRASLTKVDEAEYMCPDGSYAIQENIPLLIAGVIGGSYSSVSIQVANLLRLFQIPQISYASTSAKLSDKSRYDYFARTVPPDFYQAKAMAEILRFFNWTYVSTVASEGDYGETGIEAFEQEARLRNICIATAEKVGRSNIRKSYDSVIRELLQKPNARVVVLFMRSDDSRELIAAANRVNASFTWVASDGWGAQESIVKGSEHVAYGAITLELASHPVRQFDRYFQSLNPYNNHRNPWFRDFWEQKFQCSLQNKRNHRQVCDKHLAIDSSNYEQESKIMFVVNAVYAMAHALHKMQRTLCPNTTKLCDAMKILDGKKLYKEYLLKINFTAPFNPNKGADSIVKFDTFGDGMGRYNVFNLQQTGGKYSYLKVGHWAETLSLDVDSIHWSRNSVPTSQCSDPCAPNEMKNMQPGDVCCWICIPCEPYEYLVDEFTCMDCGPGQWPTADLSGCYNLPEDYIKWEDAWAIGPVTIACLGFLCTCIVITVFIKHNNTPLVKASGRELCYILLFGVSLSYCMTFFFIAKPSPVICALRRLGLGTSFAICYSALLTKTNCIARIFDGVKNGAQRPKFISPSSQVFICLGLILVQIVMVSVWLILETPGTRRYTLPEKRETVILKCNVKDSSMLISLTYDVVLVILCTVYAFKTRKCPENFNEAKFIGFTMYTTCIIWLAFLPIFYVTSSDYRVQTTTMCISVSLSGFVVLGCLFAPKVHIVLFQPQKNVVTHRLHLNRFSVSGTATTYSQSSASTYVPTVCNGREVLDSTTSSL
# Rattus norvegicus [9] = assay: Tested for mGluR agonist activity by measuring the PCP induced hyperactivity in rats at 3 mg/kg; assay type: functional; how it was run: as §2
# Rattus norvegicus [10] = assay: Tested for mGluR agonist activity by measuring the PCP induced head-weavings in rats at 1000 ug/kg; assay type: functional; how it was run: as §6
# Rattus norvegicus [11] = assay: Tested for mGluR agonist activity by measuring the PCP induced head-weavings in rats at 100 ug/kg; assay type: functional; how it was run: as §6
# Rattus norvegicus [12] = assay: Tested for mGluR agonist activity by measuring the PCP induced head-weavings in rats at 300 ug/kg; assay type: functional; how it was run: as §6
# Rattus norvegicus [13] = assay: Tested for % inhibition of PCP induced head-weavings in rats at 1000 ug/kg; assay type: functional; how it was run: as §6
# [14] = molecular target: T1, Metabotropic glutamate receptor 3; assay: Antagonist activity against Metabotropic glutamate receptor 3 expressed in CHO cells was evaluated in presence of 30 uM glutamic acid; assay type: functional, cell-based
# How it was run: (§8)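 mGluR2- or mGluR3-expressing CHO cells grown 2 days, then held 4-5 h in medium without glutamine. Cells were preincubated 20 min at 37 °C in PBS with 1 mM IBMX, then exposed for 15 min at 37 °C to 10 µM forskolin plus test agent with 30 µM glutamic acid present. Reaction stopped with ice-cold ethanol; cAMP measured by enzyme immunoassay.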
# [15] = molecular target: T1, Metabotropic glutamate receptor 3; assay: Agonist potency against cloned Metabotropic glutamate receptor 3; assay type: functional
# Rattus norvegicus [16] = assay: Tested for % inhibition of PCP induced head-weavings in rats at 300 ug/kg; assay type: functional; how it was run: as §6
# Rattus norvegicus [17] = assay: as §1; assay type: functional; remark: listed apart in the source
# Rattus norvegicus [18] = assay: Tested for % inhibition of PCP induced head-weavings in rats at 10000 ug/kg
# Rattus norvegicus [19] = assay: Tested for mGluR agonist activity by measuring the head-weaving behavior in rats at 1000 ug/kg
# Rattus norvegicus [20] = assay: as §3; assay type: functional; remark: listed apart in the source
# Rattus norvegicus [21] = assay: as §4; assay type: functional; remark: listed apart in the source
# Rattus norvegicus [22] = assay: as §7; assay type: functional; remark: listed apart in the source
# Rattus norvegicus [23] = assay: as §5; assay type: functional; remark: listed apart in the source
# Rattus norvegicus [24] = assay: Tested for mGluR agonist activity by measuring the PCP induced hyperactivity in rats at 100 mg/kg; assay type: functional
# Rattus norvegicus [25] = assay: Tested for mGluR agonist activity by measuring the PCP induced hyperactivity in rats at […]; assay type: functional
# Rattus norvegicus [26] = assay: Tested for % inhibition of PCP induced hyperactivity in rats at 100 mg/kg
# Rattus norvegicus [27] = assay: Effective dose to evaluate PCP induced head-weaving behavior in rats after oral administration; assay type: functional
# [28] = molecular target: T2, Metabotropic glutamate receptor 2 (Rattus norvegicus, UniProt P31421); assay: Antagonist activity against Metabotropic glutamate receptor 2 expressed in CHO cells was evaluated in presence of 30 uM glutamic acid; assay type: functional, cell-based; conditions: read-out: EC50 (the source's name)
# T2 sequence (P31421 whole entry): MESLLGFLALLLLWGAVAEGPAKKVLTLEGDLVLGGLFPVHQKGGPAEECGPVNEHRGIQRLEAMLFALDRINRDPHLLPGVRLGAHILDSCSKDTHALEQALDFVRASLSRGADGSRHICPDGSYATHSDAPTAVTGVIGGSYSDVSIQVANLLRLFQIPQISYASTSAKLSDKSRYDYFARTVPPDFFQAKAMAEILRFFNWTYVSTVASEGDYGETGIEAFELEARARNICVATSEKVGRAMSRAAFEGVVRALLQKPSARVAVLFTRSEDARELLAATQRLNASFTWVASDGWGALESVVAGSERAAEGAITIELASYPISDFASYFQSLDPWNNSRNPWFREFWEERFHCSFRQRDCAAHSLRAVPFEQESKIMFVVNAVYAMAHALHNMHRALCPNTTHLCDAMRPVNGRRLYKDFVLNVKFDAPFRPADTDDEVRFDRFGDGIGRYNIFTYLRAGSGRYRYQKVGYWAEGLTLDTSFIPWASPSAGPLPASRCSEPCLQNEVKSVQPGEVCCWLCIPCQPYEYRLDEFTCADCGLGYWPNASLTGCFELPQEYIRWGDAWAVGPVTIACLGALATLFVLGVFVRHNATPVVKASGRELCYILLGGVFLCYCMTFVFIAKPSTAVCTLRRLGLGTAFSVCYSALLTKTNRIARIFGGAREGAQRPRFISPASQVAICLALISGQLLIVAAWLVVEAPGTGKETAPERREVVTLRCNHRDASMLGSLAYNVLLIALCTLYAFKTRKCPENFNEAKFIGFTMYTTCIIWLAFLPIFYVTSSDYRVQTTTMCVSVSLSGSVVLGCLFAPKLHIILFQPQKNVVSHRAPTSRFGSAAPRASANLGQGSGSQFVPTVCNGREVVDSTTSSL
# [29] = molecular target: T2, Metabotropic glutamate receptor 2; assay: Agonist activity against Metabotropic glutamate receptor 2 expressed in CHO cells was evaluated by measuring forskolin-induced cyclic AMP formation; assay type: functional, cell-based
# [30] = molecular target: T2, Metabotropic glutamate receptor 2; assay: Antagonist activity against Metabotropic glutamate receptor 2 expressed in CHO cells was evaluated by measuring forskolin-induced cyclic AMP formation; assay type: functional, cell-based; how it was run: as §8
# Rattus norvegicus [31] = assay: Tested for mGluR agonist activity by measuring the PCP induced hyperactivity in rats at 1 mg/kg; assay type: functional; how it was run: as §2
# Rattus norvegicus [32] = assay: Tested for mGluR agonist activity by measuring the PCP induced hyperactivity in rats at 0.3 mg/kg; assay type: functional; how it was run: as §2
# Rattus norvegicus [33] = assay: Tested for mGluR agonist activity by measuring the PCP induced head weaving behavior in rats at 0.03 ug/kg; assay type: functional; how it was run: as §6
# Rattus norvegicus [34] = assay: Tested for % inhibition of PCP induced head-weavings in rats at 0.1 ug/kg; assay type: functional; how it was run: as §6
# [35] = molecular target: T2, Metabotropic glutamate receptor 2; assay: Tested for binding affinity against Metabotropic glutamate receptor 2 in CHO cells using [3H]-7 as radioligand; assay type: cell-based
# Rattus norvegicus [36] = assay: Tested for mGluR agonist activity by measuring the PCP induced hyperactivity in rats at 0.1 mg/kg; assay type: functional; how it was run: as §2
# Rattus norvegicus [37] = assay: Tested for % inhibition of PCP induced head-weavings in rats at 0.3 ug/kg; assay type: functional; how it was run: as §6
# Rattus norvegicus [38] = assay: Tested for mGluR agonist activity by measuring the PCP induced head weaving behavior in rats at 0.3 ug/kg; assay type: functional; how it was run: as §6
# Rattus norvegicus [39] = assay: Tested for % inhibition of PCP induced hyperactivity in rats at 1 mg/kg; assay type: functional; how it was run: as §2
# Rattus norvegicus [40] = assay: Tested for % inhibition of PCP induced head-weavings in rats at 0.03 ug/kg; assay type: functional; how it was run: as §6
# Rattus norvegicus [41] = assay: Tested for % inhibition of PCP induced hyperactivity in rats at 0.3 mg/kg; assay type: functional; how it was run: as §2
# Rattus norvegicus [42] = assay: Tested for % inhibition of PCP induced hyperactivity in rats at 0.1 mg/kg; assay type: functional; how it was run: as §2
# Rattus norvegicus [43] = assay: Tested for mGluR agonist activity by measuring the PCP induced head weaving behavior in rats at 0.1 ug/kg; assay type: functional; how it was run: as §6
structure (smiles),measurement,setting,value
N[C@]1(C(=O)O)[C@H]2[C@@H](C[C@@H]1F)[C@@H]2C(=O)O,inhibition in vivo at 30 mg/kg,Rattus norvegicus [1],97%
same,inhibition in vivo at 10 mg/kg,Rattus norvegicus [2],79%
same,inhibition in vivo at 3 mg/kg,Rattus norvegicus [3],26%
same,Total counts,Rattus norvegicus [4],1850
same,Total counts,Rattus norvegicus [5],11300
same,inhibition in vivo at 0.1 mg/kg,Rattus norvegicus [6],35%
same,ED50,Rattus norvegicus [7],5.1 mg/kg
same,Ki,[8],65.9 nM
same,Total counts,Rattus norvegicus [9],40600
same,Total counts,Rattus norvegicus [10],7.5
same,Total counts,Rattus norvegicus [11],25.5
same,Total counts,Rattus norvegicus [12],21
same,inhibition in vivo at 1 mg/kg,Rattus norvegicus [13],81%
same,EC50,[14],> 100000 nM
same,EC50,[15],45.4 nM
same,inhibition in vivo at 0.3 mg/kg,Rattus norvegicus [16],47%
N[C@@]1(C(=O)O)CC[C@H]2[C@H](C(=O)O)[C@H]21,inhibition in vivo at 30 mg/kg,Rattus norvegicus [17],32%
same,Inhibition %,Rattus norvegicus [18],83%
same,Ki,[8],53.5 nM
same,Number of head-weavings,Rattus norvegicus [19],33
same,inhibition in vivo at 10 mg/kg,Rattus norvegicus [20],37%
same,Total counts,Rattus norvegicus [21],43800
same,ED50,Rattus norvegicus [22],> 100 mg/kg
same,Total counts,Rattus norvegicus [23],40600
same,Total counts,Rattus norvegicus [24],36000
same,EC50,[15],62.8 nM
same,Total counts,Rattus norvegicus [25],6.5
same,inhibition in vivo at 100 mg/kg,Rattus norvegicus [26],44%
same,ED50,Rattus norvegicus [27],3 mg/kg
N[C@@]1(C(=O)O)CC(O)[C@@H]2[C@H]1[C@@]2(F)C(=O)O (mixture of isomers),IC50,[28],> 100000 nM
same,EC50,[29],21 nM
N[C@@]1(C(=O)O)CC(=O)[C@@H]2[C@H]1[C@@]2(F)C(=O)O (racemic),EC50,[29],1.26 nM
N[C@]1(C(=O)O)[C@H]2[C@@H](CC1(F)F)[C@@H]2C(=O)O (racemic),IC50,[28],36200 nM
same,EC50,[29],> 100000 nM
N[C@@]1(C(=O)O)CC[C@@H]2[C@H]1[C@@]2(F)C(=O)O (racemic),EC50,[29],34.2 nM
C[C@]1(C(=O)O)[C@@H]2CC[C@@](N)(C(=O)O)[C@@H]21 (racemic),EC50,[29],> 100000 nM
same,EC50,[30],> 100000 nM
N[C@@]1(C(=O)O)CC[C@@H]2[C@H]1[C@@]2(F)C(=O)O (stereo in doubt; (+)11),EC50,[29],1120 nM
N[C@@]1(C(=O)O)CC(=O)[C@@H]2[C@H]1[C@@]2(F)C(=O)O (stereo in doubt; (+)-14),Total counts,Rattus norvegicus [31],26100
same,Total counts,Rattus norvegicus [32],27700
same,Total counts,Rattus norvegicus [33],27.1
same,inhibition in vivo at 0.0001 mg/kg,Rattus norvegicus [34],52%
same,inhibition in vivo at 3 mg/kg,Rattus norvegicus [3],87%
same,Ki,[35],3.3 nM
same,IC50,[28],> 100000 nM
same,Total counts,Rattus norvegicus [36],38500
same,inhibition in vivo at 0.0003 mg/kg,Rattus norvegicus [37],86%
same,ED50,Rattus norvegicus [7],0.3 mg/kg
same,Ki,[8],3.62 nM
same,Total counts,Rattus norvegicus [38],4.88
same,EC50,[29],0.57 nM
same,Total counts,Rattus norvegicus [9],7760
same,inhibition in vivo at 1 mg/kg,Rattus norvegicus [39],56%
same,inhibition in vivo at 3e-05 mg/kg,Rattus norvegicus [40],21%
same,inhibition in vivo at 0.3 mg/kg,Rattus norvegicus [41],54%
same,inhibition in vivo at 0.1 mg/kg,Rattus norvegicus [42],36%
same,EC50,[14],> 100000 nM
same,EC50,[15],2.07 nM
same,Total counts,Rattus norvegicus [43],16.2
N[C@@]1(C(=O)O)CC[C@@H]2[C@H]1[C@@]2(F)C(=O)O (stereo in doubt; (-)-11),Ki,[35],22.5 nM
same,IC50,[28],> 100000 nM
same,Ki,[8],41.7 nM
same,EC50,[29],16.6 nM
same,EC50,[14],> 100000 nM
same,EC50,[15],80.9 nM
N[C@@]1(C(=O)O)CC(=O)[C@@H]2[C@H]1[C@@]2(F)C(=O)O (stereo in doubt; (-)-14),EC50,[29],94.7 nM

# Reference: ChEMBL document CHEMBL1133557, “Synthesis, SARs, and pharmacological characterization of 2-amino-3 or 6-fluorobicyclo[3.1.0]hexane-2,6-dicarboxylic acid derivatives as potent, selective, and orally active group II metabotropic glutamate receptor agonists” (J Med Chem, 2000)
